According to ChEMBL document CHEMBL1125542, “Dihydropyrimidine calcium channel blockers. 4. Basic 3-substituted-4-aryl-1,4-dihydropyrimidine-5-carboxylic acid esters. Potent antihypertensive agents” (J Med Chem, 1992):

Species: Oryctolagus cuniculus
Assay: In vitro evaluation for the inhibition of potassium-contracted rabbit aorta strips by vasorelaxant assay.
Type: functional
Method in brief: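 Rabbit thoracic aorta strips contracted with potassium chloride (100 mM) in the presence of calcium. IC50 taken as the drug concentration giving 50% relaxation of the contraction, reported with 95% confidence intervals.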

SMILES | IC50 [µM]
COC(=O)C1=C(C)NC(C)=C(C(=O)OC)C1c1ccccc1[N+](=O)[O-] [NIFEDIPINE] | 0.002

Species: Oryctolagus cuniculus
Assay: In vitro inhibition of potassium-contracted rabbit aorta strips
Type: functional
Method in brief: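 Rabbit thoracic aorta strips contracted with potassium chloride (100 mM) in the presence of calcium. IC50 is the drug concentration giving 50% relaxation, reported with 95% confidence intervals.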

SMILES | IC50 [µM]
CC1=C(C(=O)OC(C)C)C(c2ccccc2C(F)(F)F)N(C(=O)O[C@@H]2CCN(Cc3ccccc3)C2)C(=O)N1 (some centres not stated) | 0.36
CCOC(=O)N1C(=S)N=C(C)/C(=C(/O)OCCN(C)Cc2ccccc2)C1c1ccccc1C(F)(F)F (configuration not stated) | 0.022
CCCN1C(S)=NC(C)=C(C(=O)OC2CCN(Cc3ccccc3)CC2)C1c1ccccc1C(F)(F)F (configuration not stated) | > 1
CCO/C(O)=C1\C(C)=NC(=S)N(C(=O)OCCN(C)Cc2ccccc2)C1c1ccccc1C(F)(F)F (configuration not stated) | 0.023
CCO/C(O)=C1\C(C)=NC(=S)N(C(=O)OC2CCN(Cc3ccccc3)CC2)C1c1ccccc1C(F)(F)F (configuration not stated) | 0.009
CC1=NC(=S)N(C(=O)OC2CCN(Cc3ccc(F)cc3)CC2)[C@@H](c2ccccc2C(F)(F)F)/C1=C(\O)OC(C)C | > 1
CC1=C(C(=O)OC(C)C)C(c2ccccc2C(F)(F)F)N(C(=O)OC2CCCN(Cc3ccccc3)C2)C(=O)N1 (configuration not stated) | 0.13
CC1=NC(=S)N(C(=O)OC2CCN(Cc3ccccc3)CC2)C(c2ccccc2C(F)(F)F)/C1=C(\O)OC(C)C (configuration not stated) | 0.005
CC1=NC(=S)N(C(=O)OC2CCN(Cc3ccc(F)cc3)CC2)[C@H](c2ccccc2C(F)(F)F)/C1=C(\O)OC(C)C | 0.015
CC1=C(C(=O)OC(C)C)C(c2cccc([N+](=O)[O-])c2)N(C(=O)O[C@@H](C)CN(C)Cc2ccccc2)C(=O)N1 (some centres not stated) | 0.057
CCOC(=O)N1C(=S)N=C(C)/C(=C(/O)OCCN(C)Cc2ccccc2)C1c1cccc([N+](=O)[O-])c1 (configuration not stated) | 0.034
CCO/C(O)=C1\C(C)=NC(=S)N(C(=O)O[C@H]2CCN(Cc3ccccc3)C2)C1c1ccccc1C(F)(F)F (some centres not stated) | 0.002
CC1=C(C(=O)OC(C)C)C(c2ccccc2C(F)(F)F)N(C(=O)OC2CCN(Cc3ccccc3)CC2)C(=O)N1 (configuration not stated) | 0.05
CC1=C(C(=O)OC(C)C)C(c2ccccc2C(F)(F)F)N(C(=O)OC2CCN(Cc3ccc(Cl)cc3)CC2)C(=O)N1 (configuration not stated) | 0.055
CC1=C(C(=O)OC(C)C)C(c2ccccc2C(F)(F)F)N(CCC2CCN(Cc3ccccc3)CC2)C(S)=N1 (configuration not stated) | 0.12
CCOC(=O)C1=C(COCCN)NC(C)=C(C(=O)OC)C1c1ccccc1Cl (configuration not stated) [AMLODIPINE] | 0.003
CC1=NC(=S)N(C(=O)OC2CCN(Cc3ccccc3)CC2)C(c2ccccc2[N+](=O)[O-])/C1=C(\O)OC(C)C (configuration not stated) | 0.002
CCO/C(O)=C1\C(C)=NC(=S)N(C(=O)OC(C)C)C1c1ccccc1C(F)(F)F (configuration not stated) | 0.05
CC1=C(C(=O)OCC(C)C)C(c2ccccc2C(F)(F)F)N(C(=O)OC2CCN(Cc3ccccc3)CC2)C(=O)N1 (configuration not stated) | 0.098
CC1=NC(=S)N(C(=O)OC2CCN(Cc3ccccc3)CC2)C(c2cccc([N+](=O)[O-])c2)/C1=C(\O)OC(C)C (configuration not stated) | 0.004
CC1=C(C(=O)OC(C)C)C(c2cccc([N+](=O)[O-])c2)N(C(=O)OC2CCN(Cc3ccccc3)CC2)C(=O)N1 (configuration not stated) | 0.012

Continued, values first:

IC50 [µM] | SMILES
0.005 | CC1=NC(=S)N(C(=O)OC2CCN(Cc3ccccc3)CC2)C(c2ccccc2Cl)/C1=C(\O)OC(C)C (configuration not stated)
0.79 | CC1=C(C(=O)OC(C)C)C(c2ccccc2C(F)(F)F)N(C(=O)O[C@H]2CCN(Cc3ccccc3)C2)C(=O)N1 (some centres not stated)
0.064 | CC1=C(C(=O)OC(C)C)C(c2cccc([N+](=O)[O-])c2)N(C(=O)O[C@H](C)CN(C)Cc2ccccc2)C(=O)N1 (some centres not stated)
0.041 | CCOC(=O)N1C(=S)N=C(C)/C(=C(/O)OCC)C1c1ccccc1C(F)(F)F (configuration not stated)
0.072 | CC1=C(C(=O)OC(C)C)C(c2cccc([N+](=O)[O-])c2)N(CCCN(C)Cc2ccccc2)C(S)=N1 (configuration not stated)
0.029 | CCO/C(O)=C1\C(C)=NC(=S)N(C(=O)OCCN(C)Cc2ccccc2)C1c1cccc([N+](=O)[O-])c1 (configuration not stated)
0.017 | CCOC(=O)N1C(=S)N=C(C)/C(=C(/O)OCC)C1c1cccc([N+](=O)[O-])c1 (configuration not stated)
0.008 | CC1=C(C(=O)OC(C)C)C(c2ccccc2[N+](=O)[O-])N(C(=O)OC2CCN(Cc3ccccc3)CC2)C(=O)N1 (configuration not stated)
> 1 | CCOC(=O)C1=C(C)N=C(S)NC1c1cccc([N+](=O)[O-])c1 (configuration not stated)
0.007 | CC1=NC(=S)N(C(=O)OC2CCN(Cc3ccc(F)cc3)CC2)C(c2ccccc2C(F)(F)F)/C1=C(\O)OC(C)C (configuration not stated)
